Measurements reported in ChEMBL document CHEMBL1147105, “In vitro and in vivo activities of PD 0305970 and PD 0326448, new bacterial gyrase/topoisomerase inhibitors with potent antibacterial activities versus multidrug-resistant gram-positive and fastidious organism groups” (2007).
In brackets after ≈: the same amount, converted by molar mass. Activity calls are given as the source filed them.

Tests used:
Streptococcus pyogenes [1] = assay: Bactericidal activity against Streptococcus pyogenes C203 at 0.008 ug/ml by time-kill study; assay type: functional, organism-based
Method in brief: (§1)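 Time-kill in 10 ml of cation-adjusted Mueller-Hinton broth with 3% lysed horse blood, without agitation. Multiples of MIC tested. Samples taken at 0, 2, 4, 6 and 24 h and plated on tryptic soy agar with 5% sheep blood after ≥250-fold dilution, detection limit 10 CFU/ml. Counts read after 24 h at 35°C. Bactericidal defined as a ≥3 log10 drop from the starting inoculum within 24 h.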

Streptococcus pneumoniae [2] = assay: Bactericidal activity against Streptococcus pneumoniae SV1 at 2 ug/ml by time-kill study; assay type: functional, organism-based; method in brief: as §1
Staphylococcus aureus [3] = assay: Antibacterial efficacy against methicillin-resistant Staphylococcus aureus SA1417 infected orally dosed CD1 mouse model; assay type: functional
Method in brief: (§2)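 Sepsis model in female CD1 mice (6–8 weeks, 18–22 g). Lethal i.p. challenge (0.5 ml) at ≥100 median lethal doses. Streptococci were given in Todd-Hewitt broth; other organisms were given with 20% hog gastric mucin. A single oral gavage dose (0.5 ml, in 0.5% methylcellulose) was given at the time of challenge. The PD50 (mg/kg) was calculated by probit analysis.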

Streptococcus pneumoniae [4] = assay: Bactericidal activity against Streptococcus pneumoniae SV1 at 0.008 ug/ml by time-kill study; assay type: functional, organism-based; method in brief: as §1
Enterococcus faecalis = assay: Antibacterial efficacy against Enterococcus faecalis MGH2 infected orally dosed CD1 mouse model; assay type: functional; method in brief: as §2
Staphylococcus aureus [5] = assay: Antibacterial efficacy against methicillin-susceptible Staphylococcus aureus UC76 infected orally dosed CD1 mouse model; assay type: functional; details: UC76, po; method in brief: as §2
Staphylococcus aureus [6] = assay: Antibacterial efficacy against ciprofloxacin and methicillin-resistant Staphylococcus aureus SA2017 infected orally dosed CD1 mouse model; assay type: functional; method in brief: as §2
Streptococcus pyogenes [7] = assay: Antibacterial efficacy against Streptococcus pyogenes C203 infected orally dosed CD1 mouse model; assay type: functional; details: C203, po; method in brief: as §2
Streptococcus pyogenes [8] = assay: Bactericidal activity against Streptococcus pyogenes C203 at 2 ug/ml by time-kill study; assay type: functional, organism-based; method in brief: as §1
Streptococcus pneumoniae [9] = assay: Antibacterial efficacy against Streptococcus pneumoniae SVI infected orally dosed CD1 mouse model; assay type: functional; details: po; method in brief: as §2

O=C(O)c1cn(C2CC2)c2cc(N3CCNCC3)c(F)cc2c1=O [CIPROFLOXACIN]
Activity (Streptococcus pyogenes [1]): Active
Activity (Streptococcus pneumoniae [2]): Active
MIC (Staphylococcus aureus [3]): 0.5 µg/mL (≈ 1.51 µM)
ED50 (Staphylococcus aureus [3]; read-out: PD50): 18 mg/kg
Activity (Streptococcus pneumoniae [4]): Active
MIC (Enterococcus faecalis): 0.5 µg/mL (≈ 1.51 µM)
MIC (Staphylococcus aureus [5]): 0.06 µg/mL (≈ 0.181 µM)
ED50 (Staphylococcus aureus [5]; read-out: PD50): 9.1 mg/kg
MIC (Staphylococcus aureus [6]): > 64 µg/mL
ED50 (Staphylococcus aureus [6]; read-out: PD50): > 100 mg/kg
MIC (Streptococcus pyogenes [7]): 0.5 µg/mL (≈ 1.51 µM)
ED50 (Streptococcus pyogenes [7]; read-out: PD50): > 100 mg/kg
Activity (Streptococcus pyogenes [8]): Active
MIC (Streptococcus pneumoniae [9]): 2 µg/mL (≈ 6.04 µM)
ED50 (Streptococcus pneumoniae [9]; read-out: PD50): > 100 mg/kg
